From ChEMBL document CHEMBL1811814, “Synthesis and evaluation of indole, pyrazole, chromone and pyrimidine based conjugates for tumor growth inhibitory activities--development of highly efficacious cytotoxic agents” (Eur J Med Chem, 2010)

Legend:
Type in all cases: functional
Parameters in all cases: scale not given: the % may be the effect or the level left
CCRF-CEM = assay: Growth inhibition of human CCRF-CEM cells assessed tumor cell growth at 10^-5 M
How it was run: (§1)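 NCI 60-human-tumor-cell-line panel screen. Each compound was tested at a single concentration of 10^-5 M, and percent growth of tumor cells was recorded for each cell line. Growth inhibition was expressed from these percent-growth values.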

HL-60(TB) = assay: Growth inhibition of human HL-60(TB) cells assessed tumor cell growth at 10^-5 M
How it was run: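 HL-60(TB), part of the 60-line panel, tested at a single concentration of 10^-5 M. The read-out is percent tumor cell growth relative to untreated growth.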

K562 = assay: Growth inhibition of human K562 cells assessed tumor cell growth at 10^-5 M; how it was run: as §1
MOLT-4 = assay: Growth inhibition of human MOLT4 cells assessed tumor cell growth at 10^-5 M; how it was run: as §1
[1] = Growth inhibition of human […] cells assessed tumor cell growth at 10^-5 M; how it was run: as §1
A549 = assay: Growth inhibition of human A549 cells assessed tumor cell growth at 10^-5 M; how it was run: as §1
EKVX = assay: Growth inhibition of human EKVX cells assessed tumor cell growth at 10^-5 M; how it was run: as §1
HOP-62 = assay: Growth inhibition of human HOP62 cells assessed tumor cell growth at 10^-5 M; how it was run: as §1
HOP-92 = assay: Growth inhibition of human HOP92 cells assessed tumor cell growth at 10^-5 M; how it was run: as §1
NCI-H226 = assay: Growth inhibition of human NCI-H226 cells assessed tumor cell growth at 10^-5 M; how it was run: as §1
NCI-H23 = assay: Growth inhibition of human NCI-H23 cells assessed tumor cell growth at 10^-5 M; how it was run: as §1
NCI-H322M = assay: Growth inhibition of human NCI-H322M cells assessed tumor cell growth at 10^-5 M; how it was run: as §1
NCI-H460 = assay: Growth inhibition of human NCI-H460 cells assessed tumor cell growth at 10^-5 M; how it was run: as §1
NCI-H522 = assay: Growth inhibition of human NCI-H522 cells assessed tumor cell growth at 10^-5 M; how it was run: as §1
COLO 205 = assay: Growth inhibition of human COLO205 cells assessed tumor cell growth at 10^-5 M; how it was run: as §1
HCC 2998 = assay: Growth inhibition of human HCC2998 cells assessed tumor cell growth at 10^-5 M; how it was run: as §1
HCT-116 = assay: Growth inhibition of human HCT116 cells assessed tumor cell growth at 10^-5 M; how it was run: as §1
HCT-15 = assay: Growth inhibition of human HCT15 cells assessed tumor cell growth at 10^-5 M; how it was run: as §1
HT-29 = assay: Growth inhibition of human HT-29 cells assessed tumor cell growth at 10^-5 M; how it was run: as §1
KM12 = assay: Growth inhibition of human KM12 cells assessed tumor cell growth at 10^-5 M; how it was run: as §1
SW-620 = assay: Growth inhibition of human SW620 cells assessed tumor cell growth at 10^-5 M
How it was run: (§2)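 Single-dose screen at 10^-5 M across the 60 human tumor cell line panel, run to NCI standards. The value is the percent growth of each cell line in the presence of compound. Compounds active at this dose moved on to five-concentration testing (10^-4 to 10^-8 M).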

SF-268 = assay: Growth inhibition of human SF268 cells assessed tumor cell growth at 10^-5 M; how it was run: as §1
SF-295 = assay: Growth inhibition of human SF295 cells assessed tumor cell growth at 10^-5 M; how it was run: as §1
SF-539 = assay: Growth inhibition of human SF539 cells assessed tumor cell growth at 10^-5 M; how it was run: as §1
SNB-19 = assay: Growth inhibition of human SNB19 cells assessed tumor cell growth at 10^-5 M; how it was run: as §2
SNB-75 = assay: Growth inhibition of human SNB75 cells assessed tumor cell growth at 10^-5 M; how it was run: as §2
U-251 = assay: Growth inhibition of human U251 cells assessed tumor cell growth at 10^-5 M; how it was run: as §2
LOX IMVI = assay: Growth inhibition of human LOXIMVI cells assessed tumor cell growth at 10^-5 M; how it was run: as §1
Malme-3M = assay: Growth inhibition of human MALME-3M cells assessed tumor cell growth at 10^-5 M; how it was run: as §1
M14 = assay: Growth inhibition of human M14 cells assessed tumor cell growth at 10^-5 M; how it was run: as §1
MDA-MB-435 = assay: Growth inhibition of human MDA-MB-435 cells assessed tumor cell growth at 10^-5 M; how it was run: as §1
SK-MEL-2 = assay: Growth inhibition of human SK-MEL-2 cells assessed tumor cell growth at 10^-5 M; how it was run: as §1
SK-MEL-28 = assay: Growth inhibition of human SK-MEL-28 cells assessed tumor cell growth at 10^-5 M; how it was run: as §1
SK-MEL-5 = assay: Growth inhibition of human SK-MEL-5 cells assessed tumor cell growth at 10^-5 M; how it was run: as §1
UACC-257 = assay: Growth inhibition of human UACC257 cells assessed tumor cell growth at 10^-5 M; how it was run: as §2
UACC-62 = assay: Growth inhibition of human UACC62 cells assessed tumor cell growth at 10^-5 M; how it was run: as §2
IGROV-1 = assay: Growth inhibition of human IGROV1 cells assessed tumor cell growth at 10^-5 M; how it was run: as §1
OVCAR-3 = assay: Growth inhibition of human OVCAR3 cells assessed tumor cell growth at 10^-5 M; how it was run: as §1
OVCAR-4 = assay: Growth inhibition of human OVCAR4 cells assessed tumor cell growth at 10^-5 M; how it was run: as §1
OVCAR-5 = assay: Growth inhibition of human OVCAR5 cells assessed tumor cell growth at 10^-5 M; how it was run: as §1
OVCAR-8 = assay: Growth inhibition of human OVCAR8 cells assessed tumor cell growth at 10^-5 M; how it was run: as §1
NCI/ADR-RES = assay: Growth inhibition of human NCI/ADR-RES cells assessed tumor cell growth at 10^-5 M; how it was run: as §1
SK-OV-3 = assay: Growth inhibition of human SKOV3 cells assessed tumor cell growth at 10^-5 M; how it was run: as §1
786-0 = assay: Growth inhibition of human 786-0 cells assessed tumor cell growth at 10^-5 M; how it was run: as §1
A498 = assay: Growth inhibition of human A498 cells assessed tumor cell growth at 10^-5 M; how it was run: as §1
ACHN = assay: Growth inhibition of human ACHN cells assessed tumor cell growth at 10^-5 M; how it was run: as §1
CAKI-1 = assay: Growth inhibition of human Caki1 cells assessed tumor cell growth at 10^-5 M; how it was run: as §1
RXF 393 = assay: Growth inhibition of human RXF393 cells assessed tumor cell growth at 10^-5 M; how it was run: as §1
SN12C = assay: Growth inhibition of human SN12C cells assessed tumor cell growth at 10^-5 M; how it was run: as §1
TK-10 = assay: Growth inhibition of human TK10 cells assessed tumor cell growth at 10^-5 M; how it was run: as §2
UO-31 = assay: Growth inhibition of human UO31 cells assessed tumor cell growth at 10^-5 M; how it was run: as §2
PC-3 = assay: Growth inhibition of human PC3 cells assessed tumor cell growth at 10^-5 M; how it was run: as §1
DU-145 = assay: Growth inhibition of human DU145 cells assessed tumor cell growth at 10^-5 M; how it was run: as §1
MCF7 = assay: Growth inhibition of human MCF7 cells assessed tumor cell growth at 10^-5 M; how it was run: as §1
MDA-MB-231 = assay: Growth inhibition of human MDA-MB-231 cells assessed tumor cell growth at 10^-5 M; how it was run: as §1
[2] = Growth inhibition of human Hs 578T cells assessed tumor cell growth at 10^-5 M; how it was run: as §1
BT-549 = assay: Growth inhibition of human BT549 cells assessed tumor cell growth at 10^-5 M; how it was run: as §1
T47D = assay: Growth inhibition of human T47D cells assessed tumor cell growth at 10^-5 M; how it was run: as §2
MDA-MB-468 = assay: Growth inhibition of human MDA-MB-468 cells assessed tumor cell growth at 10^-5 M; how it was run: as §1

## Cc1ccc(S(=O)(=O)n2cc(/C=C3\C(=O)Nc4ccccc43)c3ccccc32)cc1
CCRF-CEM
  Activity: 95.6%
HL-60(TB)
  Activity: 100.6%
K562
  Activity: 85%
MOLT-4
  Activity: 95.7%
[1]
  Activity: 80.7%
A549
  Activity: 88.2%
EKVX
  Activity: 93.8%
HOP-62
  Activity: 98.5%
HOP-92
  Activity: 67.4%
NCI-H226
  Activity: 86.3%
NCI-H23
  Activity: 89.8%
NCI-H322M
  Activity: 106.5%
NCI-H460
  Activity: 97.3%
NCI-H522
  Activity: 111.2%
COLO 205
  Activity: 54.4%
HCC 2998
  Activity: 98.6%
HCT-116
  Activity: 92.5%
HCT-15
  Activity: 79.5%
HT-29
  Activity: 104.5%
KM12
  Activity: 97%
SW-620
  Activity: 103%
SF-268
  Activity: 88.4%
SF-295
  Activity: 97.1%
SF-539
  Activity: 93.1%
SNB-19
  Activity: 85.2%
SNB-75
  Activity: 73.4%
U-251
  Activity: 86.4%
LOX IMVI
  Activity: 82.7%
Malme-3M
  Activity: 111%
M14
  Activity: 96%
MDA-MB-435
  Activity: 93.2%
SK-MEL-2
  Activity: 86.6%
SK-MEL-28
  Activity: 86.8%
SK-MEL-5
  Activity: 84.9%
UACC-257
  Activity: 84%
UACC-62
  Activity: 64%
IGROV-1
  Activity: 73%
OVCAR-3
  Activity: 83.7%
OVCAR-4
  Activity: 70.1%
OVCAR-5
  Activity: 87.3%
OVCAR-8
  Activity: 91.2%
NCI/ADR-RES
  Activity: 92.1%
SK-OV-3
  Activity: 99.1%
786-0
  Activity: 99.7%
A498
  Activity: 102%
ACHN
  Activity: 82.2%
CAKI-1
  Activity: 53.7%
RXF 393
  Activity: 97.6%
SN12C
  Activity: 88.3%
TK-10
  Activity: 117.8%
UO-31
  Activity: 60.9%
PC-3
  Activity: 92.8%
DU-145
  Activity: 101.5%
MCF7
  Activity: 56.6%
MDA-MB-231
  Activity: 66.4%
[2]
  Activity: 92.2%
BT-549
  Activity: 97.5%
T47D
  Activity: 77.3%
MDA-MB-468
  Activity: 117.2%
